Source: ChEMBL document CHEMBL1142735, “Discovery of a new series of centrally active tricyclic isoxazoles combining serotonin (5-HT) reuptake inhibition with alpha2-adrenoceptor blocking activity” (J Med Chem, 2005)

Experiments:
Rattus norvegicus [1] = test: Effective dose for antagonism ofpCA-Induced excitation was determined by oral administration; type: functional
In short: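 Oral pretreatment of overnight-fasted male Wistar rats (200-250 g), then medetomidine 0.10 mg/kg iv (reversal means no loss of righting) or pCA 5 mg/kg sc (excitation scored 0-3 over 15 min from 45 min after pCA; inhibition means score <2). Doses taken from a geometric series.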

Rattus norvegicus [2] = test: Effective dose for PCA-induced 5-HT depletion was determined by oral administration; type: functional
In short: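 Male Wiga Wistar rats (200 g, n=6 per condition) dosed sc or po (10 mL/kg). At 4 h, frontal cortex removed and extracted with perchloric acid/metabisulfite; 5-HT measured by HPLC-electrochemical detection against a standard curve with dihydroxybenzylamine internal standard. Effect scaled between pCA+vehicle and vehicle+vehicle controls; ED50 from sigmoidal fit.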

[3] = molecular target: T1, 5-hydroxytryptamine receptor 1A (Homo sapiens, UniProt P08908); test: Inhibition of [3H]8-OH-DPAT binding to 5-hydroxytryptamine 1A receptor
T1 sequence (P08908 whole entry): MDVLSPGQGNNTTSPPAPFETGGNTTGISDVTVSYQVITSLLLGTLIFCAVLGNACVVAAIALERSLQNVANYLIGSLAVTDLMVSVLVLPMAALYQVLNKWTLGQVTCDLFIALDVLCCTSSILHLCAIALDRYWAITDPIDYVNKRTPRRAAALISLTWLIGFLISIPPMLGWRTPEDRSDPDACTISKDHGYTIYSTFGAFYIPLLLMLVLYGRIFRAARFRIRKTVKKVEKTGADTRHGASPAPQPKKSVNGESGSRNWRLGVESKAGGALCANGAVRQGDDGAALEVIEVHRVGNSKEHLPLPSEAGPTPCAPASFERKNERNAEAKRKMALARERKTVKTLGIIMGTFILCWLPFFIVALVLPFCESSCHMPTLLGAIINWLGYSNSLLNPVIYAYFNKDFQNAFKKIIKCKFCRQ
In short: (§1)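 Radioligand competition binding on membranes from cell lines carrying the human target, incubated with the labelled ligand under optimized conditions. Separation by filtration, except α1A and D3, which used scintillation proximity assay.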

Histamine H1 receptor = Histamine H1 receptor (Homo sapiens, UniProt P35367); test: Inhibition of [3H]pyrilamine binding to Histamine H1 receptor
Chain of Histamine H1 receptor (P35367 whole entry): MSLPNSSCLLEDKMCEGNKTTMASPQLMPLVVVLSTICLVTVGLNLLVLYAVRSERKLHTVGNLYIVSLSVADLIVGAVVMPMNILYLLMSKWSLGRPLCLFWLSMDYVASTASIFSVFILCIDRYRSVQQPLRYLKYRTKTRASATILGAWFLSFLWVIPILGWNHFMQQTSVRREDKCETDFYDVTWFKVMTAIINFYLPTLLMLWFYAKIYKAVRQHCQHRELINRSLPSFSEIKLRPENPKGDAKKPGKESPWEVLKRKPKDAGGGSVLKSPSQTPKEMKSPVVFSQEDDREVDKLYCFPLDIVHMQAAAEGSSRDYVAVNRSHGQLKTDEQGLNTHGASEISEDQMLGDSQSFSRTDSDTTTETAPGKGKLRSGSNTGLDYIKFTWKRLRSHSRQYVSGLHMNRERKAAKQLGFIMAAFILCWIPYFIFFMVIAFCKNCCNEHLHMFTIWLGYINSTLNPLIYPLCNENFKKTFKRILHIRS
In short: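 Radioligand competition on membranes from a cell line transfected with the human target, incubated under optimized conditions. Stopped by rapid filtration. Ki by Cheng-Prusoff.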

[4] = molecular target: 5-hydroxytryptamine receptor 7 (Homo sapiens, UniProt P34969); test: Inhibition of [3H]5-HT binding to 5-hydroxytryptamine 7 receptor; in short: as §1
Chain of 5-hydroxytryptamine receptor 7 (P34969 whole entry): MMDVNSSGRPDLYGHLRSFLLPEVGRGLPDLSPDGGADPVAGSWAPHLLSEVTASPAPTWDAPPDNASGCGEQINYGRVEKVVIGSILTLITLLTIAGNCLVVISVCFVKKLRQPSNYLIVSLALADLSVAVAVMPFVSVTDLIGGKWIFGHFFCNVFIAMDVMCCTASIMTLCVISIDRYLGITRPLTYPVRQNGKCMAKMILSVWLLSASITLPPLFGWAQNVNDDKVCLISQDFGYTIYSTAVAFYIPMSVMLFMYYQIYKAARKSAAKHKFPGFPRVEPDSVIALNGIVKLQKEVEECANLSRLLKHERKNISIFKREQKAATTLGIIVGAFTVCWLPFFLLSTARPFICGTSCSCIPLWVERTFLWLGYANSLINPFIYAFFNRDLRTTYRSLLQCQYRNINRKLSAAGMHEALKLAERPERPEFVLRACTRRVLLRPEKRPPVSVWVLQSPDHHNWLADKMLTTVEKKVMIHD

D(2) dopamine receptor = D(2) dopamine receptor (Homo sapiens, UniProt P14416); test: Inhibition of [3H]spiperone binding to Dopamine receptor D2; in short: as §1
Chain of D(2) dopamine receptor (P14416 whole entry): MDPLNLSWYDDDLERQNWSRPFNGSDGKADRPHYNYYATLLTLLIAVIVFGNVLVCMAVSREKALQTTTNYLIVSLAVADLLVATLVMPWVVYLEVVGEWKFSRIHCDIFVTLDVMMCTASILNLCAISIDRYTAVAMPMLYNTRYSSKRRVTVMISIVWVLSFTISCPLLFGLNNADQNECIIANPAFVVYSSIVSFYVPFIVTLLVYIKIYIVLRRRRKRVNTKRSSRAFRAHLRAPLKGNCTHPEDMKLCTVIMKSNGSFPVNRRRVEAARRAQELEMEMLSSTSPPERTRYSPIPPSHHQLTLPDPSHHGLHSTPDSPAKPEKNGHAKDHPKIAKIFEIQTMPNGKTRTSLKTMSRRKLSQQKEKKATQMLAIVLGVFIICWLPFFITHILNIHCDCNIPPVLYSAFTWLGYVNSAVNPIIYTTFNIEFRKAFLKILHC

[5] = molecular target: T2, Adrenergic receptor alpha-1 (Homo sapiens, UniProt P35348+P25100+P35368); test: Inhibition of [3H]- prazosin binding to alpha-1 adrenergic receptor; type: protein assay; in short: as §1
T2 sequence (P35348 whole entry): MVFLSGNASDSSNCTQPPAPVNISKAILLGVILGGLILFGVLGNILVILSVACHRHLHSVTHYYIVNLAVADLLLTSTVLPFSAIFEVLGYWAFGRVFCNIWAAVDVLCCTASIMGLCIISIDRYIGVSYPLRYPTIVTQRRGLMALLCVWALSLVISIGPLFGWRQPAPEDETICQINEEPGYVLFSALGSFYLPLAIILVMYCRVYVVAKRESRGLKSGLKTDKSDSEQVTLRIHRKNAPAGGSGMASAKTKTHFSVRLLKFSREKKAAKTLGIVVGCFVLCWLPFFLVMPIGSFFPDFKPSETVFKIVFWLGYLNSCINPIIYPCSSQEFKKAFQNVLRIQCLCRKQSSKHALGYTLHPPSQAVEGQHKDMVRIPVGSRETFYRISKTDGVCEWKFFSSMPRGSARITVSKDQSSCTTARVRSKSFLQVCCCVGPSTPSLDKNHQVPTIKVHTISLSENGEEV
T2 sequence (P25100 whole entry): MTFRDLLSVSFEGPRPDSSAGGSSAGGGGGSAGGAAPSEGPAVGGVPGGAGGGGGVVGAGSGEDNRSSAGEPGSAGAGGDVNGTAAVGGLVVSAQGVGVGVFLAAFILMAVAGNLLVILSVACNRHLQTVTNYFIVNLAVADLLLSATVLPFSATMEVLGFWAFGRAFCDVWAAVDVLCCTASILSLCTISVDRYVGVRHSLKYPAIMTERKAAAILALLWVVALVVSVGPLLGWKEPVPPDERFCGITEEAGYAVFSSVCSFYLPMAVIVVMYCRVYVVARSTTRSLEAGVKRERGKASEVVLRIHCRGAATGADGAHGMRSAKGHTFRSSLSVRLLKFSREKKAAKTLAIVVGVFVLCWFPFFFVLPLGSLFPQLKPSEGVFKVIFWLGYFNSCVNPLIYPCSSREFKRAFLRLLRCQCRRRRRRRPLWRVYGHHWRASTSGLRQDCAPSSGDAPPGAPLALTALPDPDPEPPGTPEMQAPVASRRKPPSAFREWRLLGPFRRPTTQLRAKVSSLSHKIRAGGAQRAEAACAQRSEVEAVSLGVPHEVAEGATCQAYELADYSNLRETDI
T2 sequence (P35368 whole entry): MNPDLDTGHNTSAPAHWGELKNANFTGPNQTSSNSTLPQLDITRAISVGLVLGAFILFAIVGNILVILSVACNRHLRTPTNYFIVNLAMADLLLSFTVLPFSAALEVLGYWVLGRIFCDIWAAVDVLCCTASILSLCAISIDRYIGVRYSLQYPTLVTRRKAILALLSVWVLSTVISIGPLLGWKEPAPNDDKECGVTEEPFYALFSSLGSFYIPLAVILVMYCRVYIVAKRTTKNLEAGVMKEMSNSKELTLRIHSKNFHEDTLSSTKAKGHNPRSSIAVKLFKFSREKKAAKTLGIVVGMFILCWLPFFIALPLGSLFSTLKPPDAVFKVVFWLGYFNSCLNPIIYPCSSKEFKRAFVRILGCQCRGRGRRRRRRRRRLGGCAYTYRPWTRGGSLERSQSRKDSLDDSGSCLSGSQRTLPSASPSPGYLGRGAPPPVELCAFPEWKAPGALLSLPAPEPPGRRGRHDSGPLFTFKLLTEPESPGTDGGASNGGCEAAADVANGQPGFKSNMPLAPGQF

Rattus norvegicus [6] = test: Effective dose concentration for antagonism ofpCA-Induced excitation was determined by subcutaneous administration; type: functional; details: sc
In short: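 Male Wistar rats (200-250 g), fasted overnight, given test compound or solvent sc before challenge. Loss of righting induced by medetomidine 0.10 mg/kg iv; reversal means no loss of righting. Excitation induced by pCA 5 mg/10 mL/kg sc and scored 0-3 over 15 min starting 45 min after pCA; inhibition means score <2.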

[7] = molecular target: 5-hydroxytryptamine receptor 2A (Homo sapiens, UniProt P28223); test: Inhibition of [125I]- R91150 binding to 5-hydroxytryptamine 2A receptor; in short: as §1
Chain of 5-hydroxytryptamine receptor 2A (P28223 whole entry): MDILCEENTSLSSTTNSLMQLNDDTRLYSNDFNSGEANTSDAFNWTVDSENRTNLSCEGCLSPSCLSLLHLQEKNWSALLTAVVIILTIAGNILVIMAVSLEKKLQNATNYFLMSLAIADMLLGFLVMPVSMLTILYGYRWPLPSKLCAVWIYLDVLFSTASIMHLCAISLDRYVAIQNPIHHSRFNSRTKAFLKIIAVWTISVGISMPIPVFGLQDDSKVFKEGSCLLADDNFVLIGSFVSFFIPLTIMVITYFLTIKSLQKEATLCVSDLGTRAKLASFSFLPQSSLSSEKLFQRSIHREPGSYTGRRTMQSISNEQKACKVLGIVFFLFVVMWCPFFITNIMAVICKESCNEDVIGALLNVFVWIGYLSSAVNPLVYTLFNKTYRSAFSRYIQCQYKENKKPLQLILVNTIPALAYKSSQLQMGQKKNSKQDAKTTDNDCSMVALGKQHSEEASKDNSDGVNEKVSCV

Row | Ki [3] [µM] | Ki (Histamine H1 receptor) [µM] | Ki [4] [µM] | Ki (D(2) dopamine receptor) [µM] | Ki [5] [µM] | Ki [7] [µM] | SMILES | ED50 (Rattus norvegicus [1]) [mg/kg] | ED50 (Rattus norvegicus [2]) [mg/kg] | ED50 (Rattus norvegicus [6]) [mg/kg]
1 | > 1 | > 1 | > 1 | 0.959 | > 1 | > 1 | COc1cc2c(cc1OC)C1=NO[C@@H](CN3CCN(C/C=C/c4ccccc4)CC3)[C@@H]1CO2 | 5 | 1.1 | 0.39
2 | > 1 | 0.46 | > 1 | > 1 | > 1 | > 1 | COc1cc2c(cc1OC)C1=NO[C@@H](CN3CCN(Cc4ccc5ccccc5c4)CC3)[C@@H]1CO2 | 5 | 2.6 | 0.08
3 | 0.475 | 0.113 | > 1 | 0.23 | 0.38 | > 1 | COc1cc2c(cc1OC)C1=NO[C@@H](CN3CCN(C/C(C)=C/c4ccccc4)CC3)[C@@H]1CO2 |  | 3.8 | 
4 | > 1 | > 1 | > 1 | > 1 | > 1 | > 1 | COc1cc2c(cc1OC)C1=NO[C@@H](CN3CCN(C/C=C(\C)c4ccccc4)CC3)[C@@H]1CO2 | ≥ 2.5 | 3.5 | 0.5
